Experimental data collected from several papers.
Compare with care: the assays were run in different laboratories. ≈ marks a conversion by molar mass, not a printed value.

| Structure (SMILES) | tested on | test | system | setting | quantity | result |
| --- | --- | --- | --- | --- | --- | --- |
| COc1ccc(NCC(=O)Nc2c(C#N)sc(Nc3ccccc3)c2C(=O)Nc2ccc(OC)cc2)cc1 | HepG2 | cell growth or viability, SRB |  | 10 nM, 48 h | viability | 91.1% |
| CCCCNC(=O)c1c(N)sc2c1CCN(CC)C2 | Mycobacterium tuberculosis | microbial growth, resazurin | H37RV | 7 days | MIC | > 300 µM |
| Cn1nccc1-c1nc(N2CCC(c3ccccn3)C2)c2ccccc2n1 (centres unmarked) | Trypanosoma cruzi | parasite growth, imaging | U2OS | intracellular, amastigote | IC50 | 16400 nM |
| COc1ccc(NC(=O)c2c(Nc3ccccc3)sc(C#N)c2NC(=O)CNc2ccccc2[N+](=O)[O-])cc1 | HepG2 | cell growth or viability, SRB |  | 10 µM, 48 h | viability | 84.6% |
| OC1(c2ccccc2)CCN(c2nc(-c3ccccn3)nc3ccccc23)C1 (centres unmarked) | Trypanosoma cruzi | parasite growth, imaging | U2OS | intracellular, amastigote | IC50 | 3510 nM |
| CCOC(=O)c1ccc(-n2c(C)cc(/C=C/c3ccc(OCC)cc3)c(C#N)c2=O)cc1 | HepG2 | cell growth or viability, MTT |  | 50 µM, 24 h | viability | 53.1% |
| Nc1sc(-c2ccccc2)cc1C(=O)NCc1ccccc1 | Mycobacterium tuberculosis | microbial growth, resazurin | H37RV |  | MIC | 325 µM (≈ 100 µg/mL) |
| CCOC(=O)c1ccc(NC(=O)C2=C3C(=Nc4ccccc43)NC2=O)cc1 | HepG2 | cell growth or viability, MTT |  | 12.5 µM, 24 h | viability | 68.1% |
| COc1ccc(NC(=O)c2c(Nc3ccccc3)sc(C(=O)NN=Cc3ccc(Cl)cc3)c2NC(C)=O)cc1 | HepG2 | cell growth or viability, SRB |  | 0.1 µM, 48 h | viability | 92.3% |
| Oc1ccc(-c2nc(N3CCC(c4ccccn4)C3)c3ccccc3n2)cc1 (centres unmarked) | Trypanosoma cruzi | parasite growth, imaging | U2OS | intracellular, amastigote | IC50 | 1130 nM |
| COc1ccc(NC(=O)c2c(Nc3ccccc3)sc(C(=O)NN=Cc3ccc(C)cc3)c2NC(C)=O)cc1 | HepG2 | cell growth or viability, SRB |  | 1 nM, 48 h | viability | 100% |
| CCOC(=O)c1ccc(-n2c(C)cc(C)c(C#N)c2=O)cc1 | HepG2 | cell growth or viability, MTT |  | 12.5 µM, 24 h | viability | 76.1% |
| Fc1cccc(Nc2nc(-c3ccccn3)nc3ccccc23)c1 | Trypanosoma cruzi | parasite growth, imaging | U2OS | intracellular, amastigote | IC50 | 1500 nM |
| CCN1CCc2c(sc(N)c2C(=O)NCc2ccc(C)cc2)C1 | Mycobacterium tuberculosis | microbial growth, resazurin | H37RV |  | MIC | > 300 µM |
| COc1ccc(NC(=O)c2c(Nc3ccccc3)sc(C#N)c2NC(=O)CNc2ccc([N+](=O)[O-])cc2)cc1 | HepG2 | cell growth or viability, SRB |  | 1 µM, 48 h | viability | 68.4% |
| CCOC(=O)c1ccc(-n2c(C)cc(/C=C/c3ccc(OC)cc3)c(C#N)c2=O)cc1 | HepG2 | cell growth or viability, MTT |  | 25 µM, 24 h | viability | 72.6% |
| Nc1sc(-c2ccccc2)cc1C(=O)NC12CC3CC(CC(C3)C1)C2 | Mycobacterium tuberculosis | microbial growth, resazurin | H37RV |  | MIC | > 200 µM |
